Bioassay records as filed in PubChem.
Sampled rows, rich in hits. Any-hit rate of the full collection: about 2.9%.
CHO-K1 Ca antag: nonselective inhibitor or artifact in parental CHO-K1 cells | actives 0.6% (n = 360,000) | inhibition, % at 3 µM | ATP-induced calcium, Fluo-8 fluorescence | AID 602250;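 active = inhibition above a per-plate cutoff, the plate's mean sample inhibition plus 3 SD, cut at about 24% in these data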;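 also: 0% = DMSO plus EC80 ATP and 100% = DMSO alone without ATP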
CHO-K1 Ca PAM: counter-screen for M1 PAMs: effect in parental CHO-K1 cells; AID 602247; activation, % at 3 µM; ATP EC20, Fluo-8 calcium fluorescence; 0% at ATP EC20, 100% at ATP max; actives 0.02% (n = 360,000);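 active = activation above the run cutoff, the mean activation of all test compounds plus 3 SD, cut at about 40% in these data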;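 also: peak over basal fluorescence ratio in a 140 s read after ATP addition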
OX1R antag-1: antagonists of human orexin 1 receptor; CHO/OX1R cells, Fluo-8 calcium fluorescence, orexin A; actives 0.43% (n = 330,000); inhibition, % at 5 µM; O43613;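 active = inhibition above its plate's threshold, mean inhibition of all tested compounds on the plate plus 3 SD, cut at about 37% in these data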;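 also: 0% = orexin A challenge wells and 100% = SB-334867-A antagonist wells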
Target sequence (O43613 whole entry, looked up): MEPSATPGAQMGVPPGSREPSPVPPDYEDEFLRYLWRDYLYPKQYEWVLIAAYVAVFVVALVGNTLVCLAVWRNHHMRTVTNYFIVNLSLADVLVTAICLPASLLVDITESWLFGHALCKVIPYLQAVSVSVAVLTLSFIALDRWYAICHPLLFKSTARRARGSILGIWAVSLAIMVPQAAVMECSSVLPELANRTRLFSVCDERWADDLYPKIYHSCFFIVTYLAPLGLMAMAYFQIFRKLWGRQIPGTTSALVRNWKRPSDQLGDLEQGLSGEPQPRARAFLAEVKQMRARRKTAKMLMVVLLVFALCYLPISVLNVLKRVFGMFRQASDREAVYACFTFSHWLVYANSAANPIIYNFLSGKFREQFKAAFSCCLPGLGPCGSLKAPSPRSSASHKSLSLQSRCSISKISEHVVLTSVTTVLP
M1 ag parental: counter-screen for M1 agonists: effect in parental CHO-K1 cells; AID 602248; activation, % at 3 µM; Fluo-8 calcium fluorescence; scaled to maximal ATP response, vehicle zero; actives 0.48% (n = 360,000); in the data active = activation above about 15%;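 also: untransfected CHO-K1 host cells lacking M1 receptor as counterscreen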
CHO parental Ca: signal in parental CHO cells, OX1R antagonist counter-screen | AID 463079 | actives 0.63% (n = 330,000) | inhibition, % at 5.6 µM | parental CHO-K1, ATP-induced calcium, Fluo-8 fluorescence;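 active = inhibition above that plate's mean sample inhibition plus 3 SD, cut at about 26% in these data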;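 also: 0% = ATP-challenged DMSO wells and 100% = DMSO wells without ATP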
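Assay system – parental CHO cells · Reagent – ATP stimulus · Detection – intracellular calcium via Fluo-8 no-wash fluorescent dye · Evaluation – percent inhibition of ATP-evoked calcium rise, normalized to controls · Controls – ATP wells versus no-ATP DMSO wells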
OX1R antag-2: antagonists of human orexin 1 receptor (OX1R) | O43613 | inhibition, % at 6.6 µM | actives 1.8% (n = 330,000) | OX1R-expressing cells, FRET antagonist read-out; in the data active = inhibition mostly above about 38%, no sharp cut-off; inactive = mostly below about 40%;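 also: 0% = agonist challenge alone and 100% = reference antagonist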
OX1R Fluo8 conf: confirmation of human orexin 1 receptor antagonists. inhibition, % at 5 µM. shares compounds with OX1R antag-1. actives 38% (n = 1,100). CHO/OX1R cells, orexin A calcium Fluo-8 fluorescence; in the data active = inhibition above about 29%;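 also: 0% = agonist challenge alone and 100% = reference antagonist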
CHO Ca counter: counter-screen: parental CHO calcium response change, triplicate; shares compounds with OX1R antag-1; parental CHO-K1, ATP-induced calcium, Fluo-8 fluorescence; inhibition, % at 5.6 µM; actives 9.3% (n = 1,100); AID 492965;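 active = inhibition above a per-plate limit, the mean inhibition of that plate's test compounds plus 3 SD, cut at about 25% in these data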;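 also: 0% = ATP challenge with DMSO and 100% = DMSO without ATP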
* marks the source's active call; other numbers are inactive results.

Screening COCCN(C(=O)COC(=O)CCS(=O)(=O)c1ccccc1)c1c(N)n(Cc2ccccc2)c(=O)[nH]c1=O returned CHO-K1 Ca antag 16, CHO-K1 Ca PAM -25, OX1R antag-1 -7, M1 ag parental 0, CHO parental Ca -3 and OX1R antag-2 18.
`COc1cn(-c2ccccc2)nc1C(=O)Nc1ccc(C)cc1Cl` gave CHO-K1 Ca antag -15, CHO-K1 Ca PAM 13, OX1R antag-1 28, M1 ag parental 0, CHO parental Ca -18, OX1R antag-2 64, OX1R Fluo8 conf 17 and CHO Ca counter 12.
COc1cccc(C(C)NC(=O)Nc2ccccc2Cl)c1 (stereo not drawn) was read as CHO-K1 Ca antag 2, CHO-K1 Ca PAM 18, OX1R antag-1 -26, M1 ag parental 8, CHO parental Ca -10 and OX1R antag-2 20.
COc1cccc(-c2csc(N3CCN(C(=O)Nc4ccc(Cl)cc4)CC3)n2)c1 was read as CHO-K1 Ca antag 10, CHO-K1 Ca PAM -12, OX1R antag-1 32, M1 ag parental 6, CHO parental Ca 7, OX1R antag-2 30, OX1R Fluo8 conf 16 and CHO Ca counter 7.
For COc1cccc(-c2sc3ccc(OC)cc3c2-c2ccc(OCCN(C)C)cc2)c1 the results were CHO-K1 Ca antag 0, CHO-K1 Ca PAM -5, OX1R antag-1 59*, M1 ag parental 0, CHO parental Ca 23, OX1R antag-2 7, OX1R Fluo8 conf 37* and CHO Ca counter 4.
For CC(=O)C(C)n1c(CN(C)Cc2ccccc2)nc2c1c(=O)n(C)c(=O)n2C (stereo not drawn) the results were CHO-K1 Ca antag -11, CHO-K1 Ca PAM 26, OX1R antag-1 8, M1 ag parental 1, CHO parental Ca -7 and OX1R antag-2 13.
COc1ccc([C@@H]2CC=C(C(=O)O)[C@H](c3ccc(F)cc3)N2S(=O)(=O)c2ccccc2C)cc1 was read as CHO-K1 Ca antag -18, CHO-K1 Ca PAM 21, OX1R antag-1 -26, M1 ag parental 1, CHO parental Ca -18 and OX1R antag-2 35.
N#Cc1c(NC(=O)CSc2nc(N)cc(=O)[nH]2)sc2c1CCCC2 was read as CHO-K1 Ca antag 4, CHO-K1 Ca PAM -15, OX1R antag-1 25, M1 ag parental 0, CHO parental Ca 8, OX1R antag-2 39, OX1R Fluo8 conf 7 and CHO Ca counter 8.
Screening O=C(Nc1cccc(S(=O)(=O)Nc2ccc(SC(F)F)cc2)c1)C1CCC1 returned CHO-K1 Ca antag -10, CHO-K1 Ca PAM 2, OX1R antag-1 37, M1 ag parental 4, CHO parental Ca 6, OX1R antag-2 17, OX1R Fluo8 conf 3 and CHO Ca counter -2.
Cc1ccnc(NS(=O)(=O)c2ccc(NC(=O)c3cc(=O)c4ccccc4o3)cc2)n1 was read as CHO-K1 Ca antag -18, CHO-K1 Ca PAM 11, OX1R antag-1 -16, M1 ag parental 1, CHO parental Ca 5 and OX1R antag-2 37.
O=C(COc1ccc(Cl)cc1Cl)N1CCN(C(=O)c2ccco2)CC1 was read as CHO-K1 Ca antag -13, CHO-K1 Ca PAM -18, OX1R antag-1 1, M1 ag parental 1, CHO parental Ca -7 and OX1R antag-2 12.
Screening O=c1cc(C(F)(F)F)[nH]c2ccc(OC(F)(F)F)cc12 returned CHO-K1 Ca antag 4, CHO-K1 Ca PAM -22, OX1R antag-1 3, M1 ag parental 11, CHO parental Ca 14 and OX1R antag-2 35.
Cc1ccc(-c2csc(=Nc3cccnc3)n2CCCn2ccnc2)cc1C was read as CHO-K1 Ca antag 0, CHO-K1 Ca PAM 18, OX1R antag-1 -15, M1 ag parental 8, CHO parental Ca -22 and OX1R antag-2 49.
Screening CC(C)CNC(=O)COC(=O)CNC(=O)c1cc(Cl)cc([N+](=O)[O-])c1 returned CHO-K1 Ca antag -7, CHO-K1 Ca PAM 13, OX1R antag-1 -5, M1 ag parental 0, CHO parental Ca -9 and OX1R antag-2 47.
CCn1c(SCc2nc(-c3ccccc3)no2)nnc1-c1cccs1 was read as CHO-K1 Ca antag 4, CHO-K1 Ca PAM -6, OX1R antag-1 -8, M1 ag parental 1, CHO parental Ca -25 and OX1R antag-2 31.
CCN(CC1CCCO1)C(=O)CCc1nnc(CCc2ccc(OC)cc2)o1 (stereo not drawn) was read as CHO-K1 Ca antag -6, CHO-K1 Ca PAM 5, OX1R antag-1 -33, M1 ag parental 0, CHO parental Ca 5 and OX1R antag-2 1.
Screening N#CC1=C2SCN(Cc3ccccc3)CN2C(=O)CC1c1ccc2c(c1)OCO2 (stereo not drawn) returned CHO-K1 Ca antag -2, CHO-K1 Ca PAM -4, OX1R antag-1 -22, M1 ag parental 2, CHO parental Ca -3 and OX1R antag-2 20.
For CCc1nnc(SC(C)C(=O)Nc2nccs2)n1C (stereo not drawn) the results were CHO-K1 Ca antag -8, CHO-K1 Ca PAM 13, OX1R antag-1 2, M1 ag parental 0, CHO parental Ca -5 and OX1R antag-2 3.
Screening CN(CC(=O)Nc1ccc(F)cc1)CC(=O)N1CCCC1 returned CHO-K1 Ca antag -4, CHO-K1 Ca PAM 8, OX1R antag-1 -19, M1 ag parental 0, CHO parental Ca -6 and OX1R antag-2 -1.
Cc1ccc(C)c(NS(=O)(=O)c2cc(C(=O)NCCSC3CCCCC3)ccc2C)c1 was read as CHO-K1 Ca antag -22, CHO-K1 Ca PAM -7, OX1R antag-1 51*, M1 ag parental 0, CHO parental Ca -9, OX1R antag-2 17, OX1R Fluo8 conf -1 and CHO Ca counter -15.
`COc1ccc2c(c1)CC/C(=C\Nc1ccc3c(c1)OCO3)C2=O` gave CHO-K1 Ca antag -1, CHO-K1 Ca PAM 11, OX1R antag-1 -11, M1 ag parental 2, CHO parental Ca -22 and OX1R antag-2 33.
COc1ccc(Cn2c(N)c(C#N)c3nc4ccccc4nc32)cc1 was read as CHO-K1 Ca antag -7, CHO-K1 Ca PAM 20, OX1R antag-1 28, M1 ag parental 4, CHO parental Ca -11 and OX1R antag-2 22.
For CC(c1ccccc1)C(Cc1nc2ccccc2[nH]1)c1nc2ccccc2[nH]1 (stereo not drawn) the results were OX1R antag-1 45*, CHO parental Ca 6, OX1R antag-2 36, OX1R Fluo8 conf 7 and CHO Ca counter -20.
For Cc1cc(SCC(=O)N/N=C/c2ccc(O)c(O)c2)nc2ccccc12 the results were CHO-K1 Ca antag -3, CHO-K1 Ca PAM 13, OX1R antag-1 -4, M1 ag parental 4, CHO parental Ca -4 and OX1R antag-2 17.
